Only some compounds are listed: those with a hit (about 2.5% of all), similar ones and a draw of the others.
TRPC4 PAM – allosterically enhances the mouse TRPC4 cation channel. Q9QUQ5. HEK293 TRPC4beta/mu-opioid, DAMGO EC20, Fluo-4 Ca2+ flux; active compounds read high. B-score at 10 µM. 0.42% of 310,000 active;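 active = B-score of calcium response area above 5 SD of library B-scores, with initial fluorescence ratio within 5 SD of library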;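 note: B-score of integrated fluorescence ratio over time as area under calcium response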
Target sequence (Q9QUQ5 whole entry, looked up): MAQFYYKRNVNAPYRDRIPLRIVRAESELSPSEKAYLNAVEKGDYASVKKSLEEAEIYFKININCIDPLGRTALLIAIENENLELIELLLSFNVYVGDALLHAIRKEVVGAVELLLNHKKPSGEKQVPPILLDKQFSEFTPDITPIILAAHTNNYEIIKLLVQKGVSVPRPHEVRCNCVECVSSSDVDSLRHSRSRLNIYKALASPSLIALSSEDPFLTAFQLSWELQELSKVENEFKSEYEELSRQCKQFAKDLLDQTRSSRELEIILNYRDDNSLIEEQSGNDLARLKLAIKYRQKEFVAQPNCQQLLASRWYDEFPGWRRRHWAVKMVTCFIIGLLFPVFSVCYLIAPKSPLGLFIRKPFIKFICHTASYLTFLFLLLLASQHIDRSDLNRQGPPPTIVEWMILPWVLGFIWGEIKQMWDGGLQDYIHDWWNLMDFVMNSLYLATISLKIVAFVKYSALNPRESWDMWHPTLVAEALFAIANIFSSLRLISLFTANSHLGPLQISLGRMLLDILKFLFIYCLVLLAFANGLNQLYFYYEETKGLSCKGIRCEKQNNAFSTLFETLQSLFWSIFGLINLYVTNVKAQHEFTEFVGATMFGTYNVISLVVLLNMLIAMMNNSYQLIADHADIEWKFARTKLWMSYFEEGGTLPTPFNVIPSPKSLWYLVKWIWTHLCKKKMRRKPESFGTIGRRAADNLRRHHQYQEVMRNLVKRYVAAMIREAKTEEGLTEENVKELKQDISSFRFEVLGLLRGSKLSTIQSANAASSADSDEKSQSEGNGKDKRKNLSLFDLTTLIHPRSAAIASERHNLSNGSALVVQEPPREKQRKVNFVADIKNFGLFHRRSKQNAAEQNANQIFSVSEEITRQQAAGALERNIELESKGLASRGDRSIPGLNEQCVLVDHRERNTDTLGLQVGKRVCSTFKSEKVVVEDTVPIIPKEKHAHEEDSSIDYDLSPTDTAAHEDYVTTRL
TRPC4 agonist – TRPC4 (mouse) channel activation; AID 2237; 0.49% of 310,000 active; HEK293 TRPC4beta/mu-opioid, Fluo4 calcium fluorescence; active compounds read high; B-score at 10 µM; Q9QUQ5;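 active = B-score above 5 SD of library B-scores, and initial fluorescence ratio not above library mean plus 5 SD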;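 note: positive B-score marks a calcium rise read as TRPC4 activation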
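Technique: kinetic Fluo4 calcium fluorescence; Test system: TRPC4beta and mu-opioid receptor HEK293 stable cells; Measure: B-scored integrated calcium fluorescence ratio; Benchmarks: low control buffer alone, high control maximal DAMGO; Schedule: 45 min room-temperature Fluo4 loading, 110 s read.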
TRPC4 inh – inhibitors of mouse TRPC4 channel | B-score at 10 µM | HEK293 TRPC4beta/mu-opioid, DAMGO-evoked Fluo4 calcium flux; active compounds read low | 0.39% of 300,000 active | AID 2247 | Q9QUQ5;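 active = B-score over 3 SD under the library average, no early fluorescence shift, positive overall ratio signal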
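material = TRPC4beta/mu-opioid receptor HEK293 cell line | probe or stimulus = sequential submaximal and maximal DAMGO stimulation | compound dosing = one concentration per compound | measured by = Fluo4 Ca2+ flux fluorescence | evaluation = integrated fluorescence ratio relative to baseline, converted to per-well B score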
Platelet DG rel – modulates dense granule release in human platelets. human platelet-rich plasma, SFLLRN dense granule ATP release, luminescence. inhibition, %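 (compounds screened at 7.5 µM in platelet-rich plasma)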. 0.22% of 300,000 active;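 active = mean replicate score, as percent of positive control, at or above 50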
TRPC6 act – mouse TRPC6 channel activation. Q61143. HEK293-TRPC6 membrane potential dye fluorescence; active compounds read high. B-score at 10 µM. 0.13% of 310,000 active;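 active = B-score of the integrated fluorescence ratio above library mean plus 3 SD, and starting fluorescence ratio within library mean plus 5 SD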;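 note: higher score means more depolarization so channel activation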
TRPC6 inh – mouse TRPC6 channel inhibition | Q61143 | B-score at 10 µM | HEK293-TRPC6, membrane potential dye, ACh-evoked depolarization; active compounds read low | AID 2553 | 1.1% of 310,000 active;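 active = B-score under library mean minus 3 SD, initial fluorescence not abnormally high, positive integrated signal ratio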;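 note: B-score derived from integrated fluorescence ratio over the kinetic read; more negative B-score means stronger inhibition of depolarization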
TRPC4 sel inh 2 – mouse TRPC4 off-target activity of TRPC6 inhibitors, second screen | shares compounds with TRPC6 inh | HEK293 TRPC4/MOR, membrane potential dye fluorescence; channel activated by saturating DAMGO dose | inhibition, % at 10 µM | 42% of 920 active | AID 2776;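 active = compounds whose fluorescence signal differed from control wells by over 3 SD, either direction, in both duplicate plates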
TRPC4 spec – mouse TRPC4 off-target activity of TRPC6 inhibitors; 61% of 920 active; activity change, negative = inhibition, % at 10 µM; HEK293 TRPC4/mu-opioid, membrane potential fluorescence; shares compounds with TRPC6 inh;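 active = rise or fall in signal beyond 3 SD of buffer-only wells in both replicate plates, either sign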;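 note: integrated kinetic ratio of fluorescence range over baseline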
HEK293 MPD ctr 2-1 – second check of TRPC6 inhibitor effects in parental HEK293 cells; shares compounds with TRPC6 inh; parental HEK293 membrane potential dye fluorescence; maximal acetylcholine challenge after compound addition; signal change vs control, % at 10 µM; 31% of 920 active;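 active = membrane potential signal moving either way by over 3 SD of the maximum-effect control, in both duplicate plates, meaning non-specific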
HEK293 MPD ctr-1 – parental HEK293 nonspecific activity of TRPC6 inhibitors. shares compounds with TRPC6 inh. 60% of 920 active. membrane potential signal change, % at 10 µM. parental HEK293 membrane potential dye fluorescence;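 active = membrane potential signal shifting up or down by more than 3 SD of buffer-only wells, on both duplicate plates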
HEK293 MPD ctr-2 – counter-screen for TRPC6 modulators: effect in parental HEK293 cells; shares compounds with TRPC6 inh; membrane potential dye fluorescence; membrane potential signal change, % at 10 µM; 51% of 2,400 active;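 active = membrane potential signal moves up or down beyond 5 SD from buffer-only wells, on both duplicate plates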
HEK293 MPD ctr 2-2 – second check of TRPC6 modulator effects in parental HEK293 cells; membrane potential dye fluorescence; after compound, maximal acetylcholine stimulation; AID 488926; inhibition, % at 10 µM; shares compounds with TRPC6 inh; 14% of 2,400 active;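 active = membrane potential signal drops by more than 5 SD from the mean control signal, in both duplicate plates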;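 note: plate controls were acetylcholine ECmax control wells for no effect and buffer only wells for full effect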
TRPC4 ctr mod – selectivity of TRPC6 modulators against mouse TRPC4. shares compounds with TRPC6 inh. HEK293 TRPC4/mu-opioid, membrane potential fluorescence. percent change from control (negative = decrease, positive = increase), % at 10 µM. 69% of 2,400 active. AID 488927;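 active = membrane potential signal moved up or down beyond 5 SD of buffer control wells, in both duplicate plates, actives on both sides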;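 note: plate controls were assay buffer wells for no effect and DAMGO maximal-effect wells for full effect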
TRPC4/MOR inh 2 – second selectivity test of TRPC6 modulators against mouse TRPC4. 55% of 2,400 active. inhibition, % at 10 µM. HEK293 TRPC4/mu-opioid, membrane potential dye fluorescence; stimulated with maximal-effect DAMGO. shares compounds with TRPC6 inh;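 active = drop in membrane potential signal beyond 5 SD of the control wells in both duplicate plates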;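 note: TRPC4 counter screen for TRPC6 hits run under conditions tuned for TRPC6 not TRPC4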
TRPC6 inh conf – mouse TRPC6 inhibitor confirmation | 43% of 3,300 active | shares compounds with TRPC6 inh | AID 488960 | HEK293-TRPC6, membrane potential dye, ACh-evoked depolarization | inhibition, % at 10 µM;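 active = fluorescence ratio falls more than 5 SD below the full-stimulation control mean, in both duplicate runs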;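 note: integrated fluorescence ratio of peak minus minimum over baseline after agonist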
TRPC6 act confirm – confirmation of mouse TRPC6 activators | shares compounds with TRPC6 inh | HEK293-TRPC6 membrane potential dye fluorescence, FDSS | activation, % at 10 µM | 11% of 2,800 active;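 active = ratio signal rise beyond 5 SD above unstimulated control wells' mean, seen in both duplicate runs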;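 note: plate controls were buffer EC0 wells for no effect and acetylcholine ECmax response for full effect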
Starred values were filed as active, the others as inactive; i = inactive; . = not tested or not shown.

SMILES	TRPC4 PAM	TRPC4 agonist	TRPC4 inh	Platelet DG rel	TRPC6 act	TRPC6 inh	HEK293 MPD ctr-2	HEK293 MPD ctr 2-2	TRPC4 ctr mod	TRPC4/MOR inh 2	TRPC6 inh conf	TRPC6 act confirm	others
COc1ccc(NC(=O)CN(C)C(=O)CCCSc2nc3ccccc3[nH]2)cc1	i	i	i	-2.0	i	i	.	.	.	.	.	.
c1ccc(CN2CCC(Nc3nc(-c4cccnc4)nc4ccccc34)CC2)cc1	i	i	i	-7.0	i	-6.3*	-294.5%*	i	-52.0%*	66.5%*	55.5%*	i
CN(CC#CC(O)(c1ccccc1)c1ccccc1)C(C)(C)C	i	i	i	.	i	-8.9*	.	.	.	.	73.5%*	.	TRPC4 sel inh 2=i;TRPC4 spec=6.1%*;HEK293 MPD ctr 2-1=-16.0%*;HEK293 MPD ctr-1=8.8%*
CC(C)(C)OC(=O)NCCc1nnc(SCC(=O)Nc2ccc(Br)cc2)o1	i	i	i	-2.8	i	i	.	.	.	.	.	.
OCC[C@H]1C[C@@H](O)[C@H](O)[C@@]2(CCCCO2)O1	i	i	i	1.9	i	-7.36*	.	.	.	.	i	i	TRPC4 sel inh 2=i;TRPC4 spec=i;HEK293 MPD ctr 2-1=i;HEK293 MPD ctr-1=i
CCOC(=O)c1cn(CC2CC2)c2cc(F)c(F)cc2c1=O	i	i	i	0.6	i	-5.42*	-276.5%*	i	-48.5%*	59.0%*	53.0%*	i
Cc1cccc(N2CCN(C(=O)CN3CCOc4ccccc43)CC2C)c1 (stereo unspecified)	i	i	i	5.2	i	i	.	.	.	.	.	.
COC(=O)c1cc2c(=O)n3ccccc3nc2n(Cc2cccnc2)c1=N	i	i	i	1.5	i	-7.8*	.	.	.	.	i	i	TRPC4 sel inh 2=75.0%*;TRPC4 spec=-33.2%*;HEK293 MPD ctr 2-1=i;HEK293 MPD ctr-1=-520.0%*
Cc1cc(N2CCOCC2)nc(N2CCOCC2)n1	i	i	i	0.5	i	i	.	.	.	.	.	.
C/C(CC(=O)Nc1ccc(N(C)C)cc1)=N\NC(=O)c1ccc(C(C)(C)C)cc1	i	i	i	-8.1	i	i	.	.	.	.	.	.
O=C(CSc1ncnc2sc3c(c12)CCC3)Nc1ccccc1C(=O)O	i	i	i	7.6	i	i	.	.	.	.	.	.
CCOC(=O)c1cnc2c(ccc3ccccc32)c1NCCN(C)C	i	i	i	12.3	i	-6.79*	.	.	.	.	i	i	TRPC4 sel inh 2=74.5%*;TRPC4 spec=-14.3%*;HEK293 MPD ctr 2-1=i;HEK293 MPD ctr-1=-232.5%*
CC[n+]1c(/C=C/Nc2ccccc2)oc2ccc(OC)cc21	i	i	-7*	10.5	i	-5.54*	-74.5%*	i	-24.0%*	i	46.5%*	i
CCC(C)N(CCNC(=O)CC1Oc2ccccc2NC1=O)C1CCCCC1 (stereo unspecified)	i	i	i	3.9	i	-8.02*	.	.	.	.	59.6%*	.	TRPC4 sel inh 2=i;TRPC4 spec=19.0%*;HEK293 MPD ctr 2-1=i;HEK293 MPD ctr-1=11.4%*
O=C(O)c1ccc(Cl)c(N2C(=O)Nc3ccccc3N2O)c1	i	i	i	0.7	i	i	.	.	.	.	.	.
C=CCn1c(=N)c(C#N)cc2c(=O)n3ccccc3nc21	i	i	i	-9.5	i	-8.71*	-277.5%*	i	-44.5%*	38.5%*	i	i
CCOC(=O)C1CCCN(C(=O)c2ccc(C)c([N+](=O)[O-])c2)C1 (stereo unspecified)	i	i	i	0.4	i	-5.78*	i	64.0%*	i	i	54.5%*	i
CN(C)CCOC(=O)/C(=C/c1cn(C)c2ccccc12)NC(=O)c1ccccc1	i	i	i	-11.6	i	-7.7*	.	.	.	.	i	i	TRPC4 sel inh 2=i;TRPC4 spec=i;HEK293 MPD ctr 2-1=i;HEK293 MPD ctr-1=i
C/C(=N/NS(=O)(=O)c1cccc([N+](=O)[O-])c1)c1ccncc1	i	i	i	-2.8	i	i	.	.	.	.	.	.
CC(=O)c1ccc2cccc3c2c1N=CN3C	i	i	i	8.0	i	-8.92*	-146.5%*	68.0%*	-65.5%*	50.0%*	50.5%*	i
S=c1[nH]nc(-c2ccccc2)n1Cc1ccccc1	i	i	i	2.6	i	i	.	.	.	.	.	.
O=C1C(=O)N(Cc2ccco2)C(c2cccs2)/C1=C(\O)c1cccc([N+](=O)[O-])c1 (stereo unspecified)	i	i	i	5.4	i	i	.	.	.	.	.	.
N#CC(C#N)=C1c2cc(S(=O)(=O)NCCO)ccc2-c2ccc(S(=O)(=O)NCCO)cc21	i	i	i	-3.5	i	-5.22*	-138.0%*	i	-30.5%*	i	i	i
CCOC(=O)N1CCC(N(CCOC)C(=O)Nc2ccc(CC)cc2)CC1	i	i	i	6.1	i	i	.	.	.	.	.	.
Nc1nc2n(n1)C(c1c(F)cccc1Cl)CC(c1ccc(F)cc1)N2 (stereo unspecified)	i	i	i	-0.2	i	i	.	.	.	.	.	.
Cc1cc(Nc2ccc3c(c2)OCCO3)c2cc(Cl)ccc2n1	i	i	i	-16.2	i	-5.06*	-83.0%*	i	-16.5%*	44.0%*	i	i
O=C1[C@@H]2Cc3c([nH]c4ccccc34)C(c3cccc([N+](=O)[O-])c3)N2C(=O)CN1C1CCN(Cc2ccccc2)CC1 (stereo partly specified)	i	i	i	4.7	i	i	.	.	.	.	.	.

Compound activity deposited in PubChem by several laboratories.
